Experimental findings from article PMC7655718 (The Journal of antibiotics, 2020) are described below.

Test [1] concerns S. aureus ATCC 25923 (Sa23). Briefly: MIC, microdilution with resazurin. It counts as cell-based. The following applies: Staphylococcus aureus, ATCC25923, read-out: MIC Sa23. In short, it runs like this:
(§1)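 Compounds dissolved in DMSO at 2 mg/mL. Overnight blood-agar colonies were suspended in PBS to 0.5 McFarland, then diluted in Mueller Hinton broth to about 1x10^6 cfu/mL with resazurin (1:1000 of 0.1% w/v stock). Twofold DMSO dilutions were added 1:40, giving 50 to 0.4 μg/mL at 2.5% DMSO. Incubation was 35 °C for 16-20 h. Blue/non-turbid wells counted as inhibited, pink/turbid as grown.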

The subject of test [2] is S. aureus ATCC 700699 (Sa99). Nature of the test: MIC, microdilution with resazurin. Type of test: cell-based. The following applies: Staphylococcus aureus, ATCC700699, read-out: MIC Sa99. In short, it runs like this: as §1
For test [3], the system named is tested Gram-positive bacterial strains. Nature of the test: MIC, text summary over tested Gram-positive strains. It counts as cell-based.
Test [4] concerns S. aureus ATCC 33592 (Sa92). Briefly: MIC, microdilution with resazurin. It counts as cell-based. Particulars: Staphylococcus aureus, ATCC33592, read-out: MIC Sa92. In short, it runs like this: as §1
A general note: Broth dilution looks for growth in wells or tubes with falling amounts of substance.

In test [5] the test system is A. baumannii ATCC 747 (Ab47). Briefly: MIC, microdilution with resazurin. It counts as cell-based, Acinetobacter baumannii. Particulars: Acinetobacter baumannii, ATCC747, read-out: MIC Ab47. In short, it runs like this:
as §1

In test [6] the test system is A. baumannii ATCC 19606 (type strain, Ab06). Briefly: MIC and MBC. It counts as cell-based, Acinetobacter baumannii. Particulars: Acinetobacter baumannii, ATCC19606, read-out: MIC Ab06. In short, it runs like this: as §1
Test [7] relates to S. epidermidis 700296 (Se). Briefly: MIC, microdilution with resazurin. The following applies: Staphylococcus epidermidis, read-out: MIC Se. Type of test: cell-based. In short, it runs like this: as §1
For test [8], the system named is B. subtilis ATCC 6623 (Bs). Nature of the test: MIC, microdilution with resazurin. It counts as cell-based, Bacillus subtilis. Particulars: Bacillus subtilis, ATCC6623, read-out: MIC Bs.
Test [9] deals with S. aureus ATCC 33591 (Sa91). Nature of the test: MIC, microdilution with resazurin. Type of test: cell-based. The following applies: Staphylococcus aureus, ATCC33591, read-out: MIC Sa91. In short, it runs like this: as §1
For test [10], the system named is S. aureus BAA-2312 (Sa12). Briefly: MIC, microdilution with resazurin. Type of test: cell-based. The following applies: Staphylococcus aureus, BAA2312, read-out: MIC Sa12. In short, it runs like this: as §1

Converted amounts (≈) assume the structure as drawn. Like-named read-outs stand apart in the source and are kept apart here.

In general, MIC refers to the smallest concentration in the dilution series that meets the test's criterion for growth inhibition. With `O=C(O)c1ccc(-n2cc(/C=N/Nc3ccccc3)c(-c3ccc4ccccc4c3)n2)cc1` [Compound 6], the MIC is 25 mg/L (≈ 57.8 µM) in [1]; 12.5 mg/L (≈ 28.9 µM) in [2]; 25 mg/L (≈ 57.8 µM) in test [3] (Staphylococcus aureus, read-out: MIC value against S. aureus strains); 12.5 mg/L (≈ 28.9 µM) in test [4]; greater than 50 mg/L in [5]; greater than 50 mg/L in [6]. Also, the minimal inhibitory concentration (MIC) is 25 mg/L (≈ 57.8 µM) in test [7], 25 mg/L (≈ 57.8 µM) in [8], greater than 25 mg/L in [9] and 25 mg/L (≈ 57.8 µM) in [10].

Regarding `CN(/N=C/c1cn(-c2ccc(C(=O)O)cc2)nc1-c1ccc2ccccc2c1)c1ccccc1` [Compound 7], the MIC in [1] was greater than 50 mg/L; in [2], 1.56 mg/L (≈ 3.49 µM); in [4] it was 1.56 mg/L (≈ 3.49 µM); in test [5] it was greater than 50 mg/L; in [6], greater than 50 mg/L; in test [7], greater than 50 mg/L. Moreover, the MIC in test [8], in test [9] and in [10] was greater than 50 mg/L throughout.

Consider `O=C(O)c1ccc(-n2cc(/C=N/N(Cc3ccccc3)c3ccccc3)c(-c3ccc4ccccc4c3)n2)cc1` [Compound 9], for which the MIC in test [1] is 3.12 mg/L (≈ 5.98 µM); in test [2], 1.56 mg/L (≈ 2.99 µM); in test [3] (read-out: MIC value as low as), no less than 1.56 mg/L; in test [4], 1.56 mg/L (≈ 2.99 µM); in test [5] it was greater than 50 mg/L; in test [6], greater than 50 mg/L. Moreover, the minimal inhibitory concentration (MIC) came to 3.12 mg/L (≈ 5.98 µM) in test [7], 25 mg/L (≈ 47.8 µM) in test [8], 1.56 mg/L (≈ 2.99 µM) in [9] and 3.12 mg/L (≈ 5.98 µM) in test [10].

On to `Cc1ccc(N/N=C/c2cn(-c3ccc(C(=O)O)cc3)nc2-c2ccc3ccccc3c2)cc1` [Compound 11], for which the MIC in test [1] was 25 mg/L (≈ 56 µM); in test [2], 6.25 mg/L (≈ 14 µM); in [4], 12.5 mg/L (≈ 28 µM); in test [5], greater than 50 mg/L; in test [6], greater than 50 mg/L; in test [7] it was 25 mg/L (≈ 56 µM). In addition, the minimum inhibitory concentration (MIC) in test [8], in [9] and in test [10] was 25 mg/L (≈ 56 µM) each time. Further, the “antimicrobial activity against the tested strains” value (“antimicrobial activity” for short) in test [3] is listed as “reduced the potency drastically”.

For the compound `CCc1ccccc1N/N=C/c1cn(-c2ccc(C(=O)O)cc2)nc1-c1ccc2ccccc2c1` [Compound 12], the MIC in test [1] was 25 mg/L (≈ 54.3 µM); in [2], 12.5 mg/L (≈ 27.1 µM); in test [4] it was 12.5 mg/L (≈ 27.1 µM); in [5] it was greater than 50 mg/L; in test [6] it was greater than 50 mg/L; in [7], greater than 25 mg/L. The MIC in test [8], in test [9] and in test [10] was 25 mg/L (≈ 54.3 µM) in each case. Besides, the “antimicrobial activity” value in test [3] was “reduced the potency drastically”.

In the case of `COc1ccc(N/N=C/c2cn(-c3ccc(C(=O)O)cc3)nc2-c2ccc3ccccc3c2)cc1` [Compound 13], the MIC in test [1] is greater than 25 mg/L; in test [2], 12.5 mg/L (≈ 27 µM); in test [4], 25 mg/L (≈ 54.1 µM); in test [5], greater than 50 mg/L; in [6], greater than 50 mg/L; in test [7] it was greater than 25 mg/L. Besides, the MIC in test [8] was greater than 25 mg/L; in test [9], 25 mg/L (≈ 54.1 µM); in test [10] it was greater than 25 mg/L. In addition, in [3], the “antimicrobial activity” value was “reduced the potency drastically”.

Regarding `N#Cc1ccc(N/N=C/c2cn(-c3ccc(C(=O)O)cc3)nc2-c2ccc3ccccc3c2)cc1` [Compound 26], the MIC in [1], in [2], in [4], in test [5], in test [6] and in test [7] was greater than 50 mg/L throughout. Further, the MIC in [8], in test [9] and in test [10] was greater than 50 mg/L in each case. For the same compound, the “antimicrobial activity” value in [3] was “eliminated the activity”.

Consider `O=C(O)c1ccc(-n2cc(/C=N/Nc3ccc([N+](=O)[O-])cc3)c(-c3ccc4ccccc4c3)n2)cc1` [Compound 27], for which the MIC in [1], in [2], in [4], in test [5], in [6] and in test [7] was greater than 50 mg/L throughout. Besides, the MIC in [8], in test [9] and in [10] was greater than 50 mg/L in each case. In addition, the “antimicrobial activity” value in test [3] is given as “eliminated the activity”.

Consider `O=C(O)c1ccc(N/N=C/c2cn(-c3ccc(C(=O)O)cc3)nc2-c2ccc3ccccc3c2)cc1` [Compound 28], for which the minimal inhibitory concentration (MIC) in [1], in [2], in test [4], in test [5], in test [6] and in [7] was greater than 50 mg/L in each case. Also, the MIC in [8], in [9] and in test [10] was greater than 50 mg/L throughout. In addition, the “antimicrobial activity” value in [3] was “eliminated the activity”.

As for `CN(C)/N=C/c1cn(-c2ccc(C(=O)O)cc2)nc1-c1ccc2ccccc2c1` [Compound 29], the MIC in [1] is greater than 25 mg/L; in [2], 25 mg/L (≈ 65 µM); in test [4], greater than 25 mg/L; in test [5], greater than 50 mg/L; in test [6], greater than 50 mg/L; in test [7], greater than 25 mg/L. Besides, the figures for the minimal inhibitory concentration (MIC) in test [8], in [9] and in test [10] were greater than 25 mg/L, greater than 50 mg/L and greater than 50 mg/L, respectively. In addition, in test [3], the “antimicrobial activity” value is “did not show any activity”.

Regarding `O=C(O)c1ccc(-n2cc(/C=N/N3CCCCC3)c(-c3ccc4ccccc4c3)n2)cc1` [Compound 30], the MIC was greater than 25 mg/L in test [1]; 25 mg/L (≈ 58.9 µM) in [2]; 25 mg/L (≈ 58.9 µM) in test [4]; greater than 50 mg/L in test [5]; greater than 50 mg/L in [6]; greater than 25 mg/L in [7]. Also, the figures for the MIC in test [8], in test [9] and in [10] were 25 mg/L (≈ 58.9 µM), greater than 25 mg/L and greater than 50 mg/L, respectively. Further, the “antimicrobial activity” value in [3] is recorded as “failed to show any remarkable antimicrobial activity”.

As for `CN1CCN(/N=C/c2cn(-c3ccc(C(=O)O)cc3)nc2-c2ccc3ccccc3c2)CC1` [Compound 31], the minimum inhibitory concentration (MIC) in [1], in test [2], in [4], in test [5], in [6] and in test [7] was greater than 50 mg/L each time. The MIC in test [8], in [9] and in test [10] was greater than 50 mg/L each time. The “antimicrobial activity” value in test [3] is “failed to show any remarkable antimicrobial activity”.

With `O=C(O)c1ccc(-n2cc(/C=N/n3cnnc3)c(-c3ccc4ccccc4c3)n2)cc1` [Compound 32], the minimum inhibitory concentration (MIC) in [1], in [2], in test [4], in test [5], in test [6] and in [7] was greater than 50 mg/L throughout. For the same compound, the MIC in test [8], in test [9] and in test [10] was greater than 50 mg/L throughout. In addition, the “antimicrobial activity” value in test [3] is given as “failed to show any remarkable antimicrobial activity”.

As for `O=C(O)c1ccc(-n2cc(/C=N/NC3=NCCN3)c(-c3ccc4ccccc4c3)n2)cc1` [Compound 33], the MIC in test [1], in test [2], in [4], in test [5], in [6] and in test [7] was greater than 50 mg/L in each case. In addition, the minimal inhibitory concentration (MIC) in [8], in [9] and in [10] was greater than 50 mg/L throughout. Also, in test [3], the “antimicrobial activity” value is given as “failed to show any remarkable antimicrobial activity”.

On to `COC(=O)N/N=C/c1cn(-c2ccc(C(=O)O)cc2)nc1-c1ccc2ccccc2c1` [Compound 34], for which the minimum inhibitory concentration (MIC) in test [1], in [2], in test [4], in test [5], in test [6] and in [7] was greater than 50 mg/L in each case. The MIC in test [8], in test [9] and in test [10] was greater than 50 mg/L each time. In addition, the “antimicrobial activity” value in [3] is listed as “failed to show any remarkable antimicrobial activity”.
